Laboratory results from ChEMBL document CHEMBL1140369, “Synthesis and SAR of 2-carboxylic acid indoles as inhibitors of plasminogen activator inhibitor-1” (Bioorg Med Chem Lett, 2005).

Legend:
[1] = target: T1, Plasminogen activator inhibitor 1 (Homo sapiens, UniProt P05121); assay: Percentage inhibitory activity against Plasminogen activator inhibitor-1 at 25 uM
Procedure, shortened: (§1)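 Recombinant human PAI-1 with compound, then tPA added; restored tPA cleavage of a chromogenic substrate read spectrophotometrically and reported as % inhibition at single concentration. Buffer pH 6.6: Na2HPO4 50 mM, NaCl 200 mM, EDTA 1 mM, no serum protein.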

[2] = target: T1, Plasminogen activator inhibitor 1; assay: Percentage inhibitory activity against Plasminogen activator inhibitor-1 at 10 uM; procedure, shortened: as §1
[3] = target: T1, Plasminogen activator inhibitor 1; assay: Inhibitory concentration against Plasminogen activator inhibitor-1 by antibody assay
[4] = target: T1, Plasminogen activator inhibitor 1; assay: Percentage inhibitory activity against Plasminogen activator inhibitor-1 at 100 uM; procedure, shortened: as §1

T1 sequence (P05121 whole entry): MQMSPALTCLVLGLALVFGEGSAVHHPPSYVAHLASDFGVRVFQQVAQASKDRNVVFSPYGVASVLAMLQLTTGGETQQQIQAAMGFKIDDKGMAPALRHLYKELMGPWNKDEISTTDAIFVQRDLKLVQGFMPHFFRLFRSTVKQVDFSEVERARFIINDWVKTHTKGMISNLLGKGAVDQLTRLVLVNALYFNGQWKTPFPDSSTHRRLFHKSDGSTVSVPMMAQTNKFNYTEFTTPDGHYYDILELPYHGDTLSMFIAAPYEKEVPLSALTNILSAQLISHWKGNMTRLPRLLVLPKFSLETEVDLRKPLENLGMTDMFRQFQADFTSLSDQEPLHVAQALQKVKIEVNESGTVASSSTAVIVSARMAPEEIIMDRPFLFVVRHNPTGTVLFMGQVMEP

Compound: CC(C)(C)c1ccc(Nc2ccc3c(c2)c(-c2ccccc2)c(C(=O)O)n3Cc2ccccc2)cc1
- Inhibition [1]: 73%
- Inhibition [2]: 45%

Compound: Cn1c(C(=O)O)c(-c2ccccc2)c2cc(NS(=O)(=O)c3ccc(C(C)(C)C)cc3)ccc21
- Inhibition [1]: 46%
- Inhibition [2]: 5%

Compound: O=C(Nc1ccc(Cl)c(Cl)c1)c1ccc(CNc2cc([N+](=O)[O-])ccc2C(=O)O)cc1
- IC50 [3]: 17.8 µM
- Inhibition [4]: 74%
- Inhibition [1]: 51%
- Inhibition [2]: 3%

Compound: O=C(O)C(=O)c1cn(Cc2ccccc2)c2ccc(-c3ccc(OC(F)(F)F)cc3)cc12
- Inhibition [4]: 83%
- Inhibition [1]: 47%
- Inhibition [2]: 0%

Compound: O=C(Nc1ccc2c(c1)c(-c1ccccc1)c(C(=O)O)n2Cc1ccccc1)Nc1ccc(F)cc1F
- Inhibition [1]: 61%
- Inhibition [2]: 27%

Compound: CCCCS(=O)(=O)Nc1ccc2c(c1)cc(C(=O)O)n2Cc1ccccc1
- Inhibition [4]: 14%

Compound: O=C(O)c1cc2cc(NS(=O)(=O)c3ccc(-c4ccccc4)cc3)ccc2n1Cc1ccccc1
- IC50 [3]: 63.1 µM
- Inhibition [4]: 64%
- Inhibition [1]: 49%

Compound: O=C(O)c1c(-c2ccccc2)c2cc(-n3cccc3)ccc2n1Cc1ccccc1
- Inhibition [1]: 69%
- Inhibition [2]: 12%

Compound: O=C(O)c1c(-c2ccccc2)c2cc(Nc3ccc(-c4ccccc4)cc3)ccc2n1Cc1ccccc1
- Inhibition [1]: 71%
- Inhibition [2]: 36%

Compound: CC(C)(C)c1ccc(S(=O)(=O)Nc2ccc3c(c2)c(-c2ccccc2)c(C(=O)O)n3Cc2ccccc2)cc1
- Inhibition [1]: 82%
- Inhibition [2]: 41%

Compound: O=C(O)c1c(-c2ccccc2)c2cc(NS(=O)(=O)c3ccccc3)ccc2n1Cc1ccc(-c2ccccc2)cc1
- Inhibition [1]: 87%
- Inhibition [2]: 79%

Compound: Cc1ccc(C)n1-c1ccc2c(c1)c(-c1ccccc1)c(C(=O)O)n2Cc1ccccc1
- Inhibition [1]: 83%
- Inhibition [2]: 23%

Compound: Cc1cccc(Nc2ccc3c(c2)c(-c2ccccc2)c(C(=O)O)n3Cc2ccccc2)c1
- Inhibition [1]: 69%
- Inhibition [2]: 24%

Compound: Cn1c(C(=O)O)c(-c2ccccc2)c2cc(NS(=O)(=O)c3cccc4cccnc34)ccc21
- Inhibition [1]: 1%
- Inhibition [2]: 0%

Compound: O=C(O)c1cc2cc(NS(=O)(=O)c3ccc(Cl)c(Cl)c3)ccc2n1Cc1ccccc1
- Inhibition [4]: 62%

Compound: CC(C)(C)c1ccc(Nc2ccc3c(c2)c(-c2ccccc2)c(C(=O)O)n3Cc2ccc(-c3ccccc3)cc2)cc1
- Inhibition [1]: 80%
- Inhibition [2]: 52%

Compound: O=C(O)c1c(-c2ccccc2)c2cc(NS(=O)(=O)c3ccc(-c4ccccc4)cc3)ccc2n1Cc1ccccc1
- Inhibition [1]: 61%
- Inhibition [2]: 44%

Compound: Cn1c(C(=O)O)c(-c2ccccc2)c2cc(NS(=O)(=O)c3ccc(OC(F)(F)F)cc3)ccc21
- Inhibition [1]: 19%
- Inhibition [2]: 0%

Compound: O=C(O)c1c(-c2ccccc2)c2cc(NS(=O)(=O)c3ccc(OC(F)(F)F)cc3)ccc2n1Cc1ccccc1
- Inhibition [1]: 81%
- Inhibition [2]: 33%

Compound: O=C(O)c1cc2cc(NS(=O)(=O)c3ccccc3)ccc2n1Cc1ccccc1
- Inhibition [4]: 32%

Compound: O=C(O)c1c(-c2ccccc2)c2cc(NS(=O)(=O)c3cccc4cccnc34)ccc2n1Cc1ccccc1
- Inhibition [1]: 43%
- Inhibition [2]: 8%

Compound: Cn1c(C(=O)O)c(-c2ccccc2)c2cc(NS(=O)(=O)c3ccc(-c4ccccc4)cc3)ccc21
- Inhibition [1]: 68%
- Inhibition [2]: 11%

Compound: O=C(Nc1ccc2c(c1)c(-c1ccccc1)c(C(=O)O)n2Cc1ccccc1)c1ccc(F)cc1F
- Inhibition [1]: 43%
- Inhibition [2]: 24%
